According to ChEMBL document CHEMBL1123375, “Carbocyclic puromycin: synthesis and inhibition of protein biosynthesis” (1986):
Values after ≈ are worked out from the molar mass of the structure shown.

Tests used:
[1] = species: Rattus norvegicus; assay: (§1) Kinetic constant was evaluated by using peptidyl transferase assay against Rat liver ribosome system
Summary of the method: (§2)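 Ac-[3H]-L-Phe-tRNA (22 pmol) prebound 60 min at 37°C to rat liver ribosomes (4.0 A260 units) with poly(U), 1.6 mM GTP, FWR, 15 mM Mg(OAc)2, 100 mM Tris-HCl pH 7.5, 100 mM NH4Cl. Mixture added to puromycin compound, 37°C for varying times. Product extracted into ethyl acetate and counted. Km and Vmax by Wilkinson analysis.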

[2] = Compound was evaluated for the cytotoxicity by using P-388 in vitro assay against P-388 mouse lymphoid leukemia cells in 4 mL of Fischer's medium with 10% horse serum.; format: functional; conditions: P388, read-out: ED50 (the source's name)
Summary of the method: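 Twofold dilution series in duplicate tubes, each seeded with 4×10^5 cells, incubated 72 h at 37°C, stoppered and held at a 30° angle without agitation, rotated twice daily. Growth read by hemocytometer count, inoculum subtracted. Percent inhibition calculated against controls, ED50 derived from this.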

[3] = species: Rattus norvegicus; assay: Substrate efficiency was evaluated by using peptidyl transferase assay against Rat liver ribosome system.; format: functional; summary of the method: as §2
[4] = species: Rattus norvegicus; assay: Ratio of kinetic parameter Vmax to that of Km in Rat liver ribosome; design: unit not given here; summary of the method: as §2
[5] = tested on: Escherichia coli; assay: Substrate efficiency was evaluated by using peptidyl transferase assay against Escherichia coli ribosome system; format: functional
Summary of the method: (§3)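 Ac-[14C]-L-Phe-tRNA (21 pmol) prebound 8 min at 28°C to washed E. coli ribosomes (2.78 A260 units) with poly(U), 1.50 mM GTP, FWR, 20 mM Mg(OAc)2, 130 mM Tris-HCl pH 7.5, 130 mM NH4Cl. Reaction started with puromycin compound in water, run for timed intervals, then stopped with NaOH. Ethyl acetate-extracted product counted, blank-corrected. Km and Vmax by Wilkinson analysis, triplicates.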

[6] = tested on: Escherichia coli; assay: (§4) Kinetic constant was evaluated by using peptidyl transferase assay against Escherichia coli ribosome system; summary of the method: as §3
[7] = tested on: Escherichia coli; assay: Ratio of kinetic parameter Vmax to that of Km in Escherichia coli ribosome system; design: unit not given here; summary of the method: as §3
[8] = tested on: Escherichia coli; assay: as §4; format: functional; summary of the method: as §3
[9] = species: Rattus norvegicus; assay: Substrate efficiency was evaluated by using peptidyl transferase assay against Rat liver ribosome system; format: functional; summary of the method: as §2
[10] = species: Rattus norvegicus; assay: Substrate efficiency of the compound was evaluated by using peptidyl transferase assay against Rat liver ribosome system; format: functional; summary of the method: as §2
[11] = species: Rattus norvegicus; assay: as §1; format: functional; summary of the method: as §2

SMILES | Km [1] [µM] | Vmax [1] [c.p.m.] | EC50 [2] [mg/L] | Efficiency [3] [%] | Ratio [4] | Efficiency [5] [%] | Km [6] [µM] | Vmax [6] [c.p.m.] | Ratio [7] | Km [8] [µM] | Efficiency [9] [%] | Efficiency [10] [%] | Km [11] [µM]
COc1ccc(CC(N)C(=O)N[C@@H]2CC[C@@H](n3cnc4c(N(C)C)ncnc43)[C@@H]2O)cc1 (stereo partly specified) | 276 | 871 | 0.8 (≈ 1.82 µM) | 5.7 | 3160 | 34 | 188 | 644 | 3420 | – | – | – | –
COc1ccc(CC(N)C(=O)N[C@@H]2[C@@H](CO)C[C@@H](n3cnc4c(N(C)C)ncnc43)[C@@H]2O)cc1 (stereo partly specified) | 300 | 3720 | 0.3 (≈ 0.639 µM) | – | 12400 | 45 | – | 850 | 4540 | 187 | 22 | – | –
COc1ccc(CC(N)C(=O)N[C@H]2[C@@H](O)[C@H](n3cnc4c(N(C)C)ncnc43)O[C@@H]2C)cc1 (stereo partly specified) | 610 | 14200 | 0.3 (≈ 0.659 µM) | – | 23300 | 81 | – | 1890 | 8220 | 230 | – | 42 | –
COc1ccc(C[C@H](N)C(=O)N[C@H]2[C@@H](O)[C@H](n3cnc4c(N(C)C)ncnc43)O[C@@H]2CO)cc1 [PUROMYCIN] | – | 14200 | 0.3 (≈ 0.636 µM) | – | 55700 | 100 | – | 1890 | 10200 | 186 | 100 | – | 255
